From PubChem
MC4R antag cAMP – human MC4R antagonism in cAMP assay; inhibition, % at 6.5 µM; AID 540295; actives 0.48% (n = 360,000); P32245; MC4R-expressing cells, MTII-stimulated cAMP, LANCE TR-FRET;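 active = inhibition above its plate's cutoff, the mean of tested wells on that plate plus 3 SD, cut at about 29% in these data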;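 also: 0% = Melanotan II alone and 100% = Melanotan II plus saturating MCL0020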
Target sequence (P32245 whole entry, looked up): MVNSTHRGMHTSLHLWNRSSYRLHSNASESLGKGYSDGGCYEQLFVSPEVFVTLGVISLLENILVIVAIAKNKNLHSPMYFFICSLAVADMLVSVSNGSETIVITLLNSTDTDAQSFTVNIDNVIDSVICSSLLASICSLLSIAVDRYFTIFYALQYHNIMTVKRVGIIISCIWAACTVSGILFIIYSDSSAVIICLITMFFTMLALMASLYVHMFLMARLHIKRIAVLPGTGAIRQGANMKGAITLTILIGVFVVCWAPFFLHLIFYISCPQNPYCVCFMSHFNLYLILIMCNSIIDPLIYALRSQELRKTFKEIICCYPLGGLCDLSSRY
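Test system: U2OS cells stably expressing human melanocortin 4 receptor (MC4R); also added: Melanotan II challenge; compound: 6.5 µM single dose; timing: 30-min compound preincubation, 1-h Melanotan II challenge, 1-h detection, room temperature; signal: Eu-cAMP/anti-cAMP TR-FRET, emission 671 nm; repeats: one well per compound, no replicates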
sPLA2-III inh – Blocks human group III sPLA2 activity | Q9NZ20 | inhibition, % at 12.2 µM | QFRET BODIPY PC-A2 liposome hydrolysis, fluorescence | actives 0.56% (n = 370,000);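 active = inhibition above mean plus 3 SD of compounds lying within the high and low control bounds, cut at about 19% in these data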;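 also: 0% = median of test compound wells and 100% = no enzyme DMSO wells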
NTR1 agonist – NTR1 (human) agonism; activation, % at 20 µM; NTR1-U2OS beta-arrestin-GFP spot imaging, agonist mode; actives 0.17% (n = 330,000); P30989; AID 493036;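 active = activation at or above 40% of the spot to cytoplasm intensity ratio, with at least 20 cells analyzed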;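 also: 0% = DMSO without peptide and 100% = 100 nM NTR1 peptide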
A1 inh – inhibitors of the anti-apoptotic protein A1, read as caspase activation. MEF A1-2A-BIM cells, Caspase-Glo 3/7 luminescence, 3 h; percent of clofoctol response, vehicle zero. caspase activation, % (test concentration not listed). actives 0.066% (n = 330,000);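 active = over half of replicate activation scores above 10%, or exactly half above 10 with the replicate mean above 10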
MC4R barr agon – human MC4R agonism via beta-arrestin | U2OS MC4R beta-arrestin complementation, luminescence; percent of melanotan II response, DMSO zero | activation, % at 8.9 µM | actives 0.98% (n = 360,000) | AID 540308;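 active = activation above a per-plate cutoff, the mean activation of sample wells on that plate plus 3 SD, cut at about 8% in these data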
Granule exo inh – lytic granule exocytosis inhibition | TALL-104 LAMP-1 surface exposure, flow cytometry; cells stimulated with thapsigargin and PMA | inhibition, % at 10 µM | actives 0.66% (n = 360,000);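 active = inhibition above about 55%, limit read from the data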
Exocytosis CP01 – blocks lytic granule exocytosis. shares compounds with Granule exo inh. TALL-104 cells, LAMP-1 externalization, flow cytometry; stimulated with PMA plus thapsigargin. inhibition, % at 10 µM. actives 11% (n = 1,500). AID 651954; in the data active = inhibition above about 60%;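 also: 0% = stimulated vehicle wells and 100% = unstimulated wells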
* marks the source's active call; other numbers are inactive results; . = not tested or not shown. This is a sample that favours compounds with a hit; in the whole collection about 2.5% have one here.

SMILES	MC4R antag cAMP	sPLA2-III inh	NTR1 agonist	A1 inh	MC4R barr agon	Granule exo inh	Exocytosis CP01
N#CC1C(=O)c2ccccc2C1c1ccccc1 (stereo unspecified)	-1	1	.	.	-2	64*	-14
COc1ccc(CC(=O)NCC2CCCN(Cc3ccc(SC)cc3)C2)cc1 (stereo unspecified)	8	-8	-1	-1	-1	47	.
Cc1ccc(/C=C\c2nccc3c2[nH]c2ccccc23)cc1	9	-40	4	2	6	75*	4
CC(=O)C1=C(C)NC(=O)CC1c1ccc(Br)cc1 (stereo unspecified)	2	-1	-1	0	-2	3	.
CC(=O)NC(c1ccc(N(C)C)cc1)c1cc(Cl)c2cccnc2c1O (stereo unspecified)	10	13	.	.	0	0	.
Cc1cc(NCc2ccccn2)n2ncc(-c3ccc(Cl)cc3)c2n1	-1	7	9	0	-4	82*	-12
Oc1ccccc1C1Nc2cccc3cccc(c23)N1	0	2	0	1	-1	1	.
CCOC(=O)N1CCC(NC(=O)C2CCCN(Cc3nc(-c4ccc(CC)cc4)oc3C)C2)CC1 (stereo unspecified)	-6	-17	2	0	2	62*	-3
NC(=O)c1c(NC(=O)c2c(F)cccc2F)sc2c1CCN(Cc1ccccc1)C2	21	-8	5	0	3	-3	.
CCOC(=O)C1(CCOc2ccccc2)CCN(Cc2ccc3c(c2)OCCO3)CC1	-1	-10	5	0	-1	83*	-3
O=C1C2C3C=CC(CO)(O3)C2C(=O)N1c1ccc(-c2ccccc2)cc1 (stereo unspecified)	.	.	-1	4	.	.	.
CC(Nc1nc(N2CCNCC2)nc2ccccc12)c1ccccc1 (stereo unspecified)	27	-8	-1	-1	5	87*	79*
N#CCC[C@H]1CC[C@]2(CCCN(Cc3ccccc3)C2)O1	.	6	.	.	.	.	.
O=C(NCCOc1ccccc1)c1cc([N+](=O)[O-])ccc1N1CCOCC1	-5	-2	0	0	-4	-2	.
Cc1noc(C)c1S(=O)(=O)N(CC(=O)NC(C)c1ccccc1)c1ccc(C(C)C)cc1 (stereo unspecified)	12	5	4	0	4	70*	-4
COc1ccc(C2CC(c3ccc4ccccc4c3)=NN2C(=O)CN2CCC(C(N)=O)CC2)cc1 (stereo unspecified)	-2	-15	3	1	-1	29	.
COc1ccccc1NC(=O)c1cc(S(=O)(=O)N2CCc3ccccc32)ccc1F	7	1	2	0	0	74*	-12
O=C1NC[C@@H](CCCCN2C[C@H](Cc3ccccc3)N(Cc3ccccc3)C(=O)C2=O)N(CCc2ccccc2)C1=O	.	-1	.	.	.	-7	.
CC1(C(=O)NCC(F)(F)F)CCN1C(=O)Cc1ccc(-c2ccccc2)cc1 (stereo unspecified)	3	-5	.	.	-1	-8	.
CCOC(=O)[C@H]1[C@H]2COc3ccccc3[C@@H]2N2C(=O)[C@@H](C)NC(=O)[C@@]12C	-1	12	0	1	-1	31	.
C=C(C)C(=O)Nc1nnc(-c2ccccc2C)s1	3	-1	.	.	-2	0	.
CCC(=O)c1ccccc1OCC(=O)Nc1c(C)cccc1C	0	-1	1	-1	-2	-9	.
CCOc1ccc(S(=O)(=O)N2CCCC(C(=O)Nc3cccc(C)c3)C2)cc1 (stereo unspecified)	3	-1	2	1	-2	63*	-13
CCOc1cccc2sc(N(CCCN(C)C)C(=O)c3ccc(S(=O)(=O)N(CC)Cc4ccccc4)cc3)nc12	6	-14	52*	-1	3	64*	60*
CCOc1ccc(Cl)cc1CNCCCSc1nc(C)cc(C)n1	20	-16	0	1	-1	87*	-3
SMILES	MC4R antag cAMP	sPLA2-III inh	NTR1 agonist	A1 inh	MC4R barr agon	Granule exo inh	Exocytosis CP01
Cc1coc2c1c(C)cc1oc(=O)c(Cc3ccccc3)c(C)c12	-2	-1	2	0	-2	63*	-11
CCOC(=O)N1CCN(C(=O)CSc2ccc3nnc(-c4cccnc4)n3n2)CC1	8	-5	1	0	0	87*	-13
O=C(CSc1cccc[n+]1[O-])c1cc(Cl)ccc1Cl	9	-14	1	0	-2	-2	.
CC(C)(C)[C@@H]1CCC(=O)N(CC[C@H](Sc2ccc(Br)cc2)c2ccccc2)CC1	6	-7	7	-2	0	65*	-5
O=C1CSc2ccc(C(=O)N3CCCC(C(=O)N4CCCCC4)C3)cc2N1 (stereo unspecified)	.	-1	.	.	.	.	.
COc1ccc(CCN2C(=O)c3ccccc3NC2c2cc(Cl)c(O)c(OC)c2)cc1 (stereo unspecified)	-4	-27	-1	1	-1	77*	-3
CCOC(=O)C1(CCOc2ccccc2)CCN(Cc2cccc(OC)c2)CC1	13	-10	.	0	3	86*	-6
C[C@H](CO)N1C[C@H](C)[C@H](CN(C)C(=O)C2CCCCC2)OCc2cnnn2CCCC1=O	.	4	.	.	.	.	.
CC1(c2nnc(Cc3ccccc3)o2)CC(c2cccnc2)=NO1 (stereo unspecified)	8	4	-1	1	1	68*	-14
CCOc1ccccc1NC(=O)CSc1nnc(SCc2ccccc2)s1	.	-33	.	.	.	.	.
O=C(Nc1ccc2c(c1)OCO2)C1CCCN(c2nc3ccccc3s2)C1 (stereo unspecified)	7	.	2	0	0	62*	-13
O=C(CCc1ccccc1)N[C@H]1[C@H](O)CCC[C@]12C(=O)N(Cc1ccccc1)c1ccccc12	.	4	.	.	.	.	.
COCC(C)n1c(SCC(=O)N2CC(=O)Nc3ccccc32)nc2ccccc2c1=O (stereo unspecified)	12	0	-2	1	0	-11	.
S=C(NCCCN1CCOCC1)N1CCN(c2nc(-c3ccccc3)cs2)CC1	0	3	0	1	2	8	.
C=CCN(Cc1ccc(OC)cc1OC)C(C#CCCCC)c1ccccc1 (stereo unspecified)	.	-1	.	.	.	.	.
CC(C)C[C@H](NC1(C(=O)NC2CCCCC2)CCOCC1)C(=O)NCC(c1ccccc1)c1ccccc1	.	9	.	.	.	.	.
